Experimental data taken from ChEMBL document CHEMBL1143122, “Novel analogs of D-e-MAPP and B13. Part 1: synthesis and evaluation as potential anticancer agents” (Bioorg Med Chem, 2008).

What was measured:
RPMI-8226 = assay: Antiproliferative activity against human RPMI8226 cells after 48 hrs; format: functional; conditions: RPMI-8226, 48 h
Procedure, shortened: (§1)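 NCI 60-cell screen. Cells were grown in RPMI 1640 with 5% FBS and 2 mM L-glutamine, then plated at 5,000–40,000 cells/well according to doubling time and preincubated for 24 h at 37 °C in 5% CO2. Compounds were dissolved in DMSO at 400× the top final concentration and tested at five 10-fold dilutions from 10−4 to 10−8 M for 48 h. Growth was read spectrophotometrically; GI50 is 50% net protein reduction.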

NCI-H226 = assay: Antiproliferative activity against human NCI-H226 cells after 48 hrs; format: functional; conditions: NCI-H226, 48 h; procedure, shortened: as §1
K562 = assay: Antiproliferative activity against human K562 cells after 48 hrs; format: functional; conditions: K562, 48 h; procedure, shortened: as §1
SW-620 = assay: Antiproliferative activity against human SW620 cells after 48 hrs; format: functional; conditions: SW-620, 48 h
Procedure, shortened: (§2)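 NCI 60-cell-line screen. Lines grown in RPMI 1640 with 5% fetal bovine serum and 2 mM L-glutamine, plated at 5,000–40,000 cells/well according to doubling time, left 24 h at 37 °C in 5% CO2. Drug stocks in DMSO at 400-fold the top final concentration. Five 10-fold dilutions, 10−4 to 10−8 M, incubated 48 h. Growth read spectrophotometrically as net protein; GI50 taken as 50% reduction.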

SF-539 = assay: Antiproliferative activity against human SF539 cells after 48 hrs; format: functional; conditions: SF-539, 48 h; procedure, shortened: as §1
Hs-578T = assay: Antiproliferative activity against human HS578T cells after 48 hrs; format: functional; procedure, shortened: as §1
NCI-H522 = assay: Antiproliferative activity against human NCI-H522 cells after 48 hrs; format: functional; conditions: NCI-H522, 48 h; procedure, shortened: as §1
SK-MEL-5 = assay: Antiproliferative activity against human SKMEL5 cells after 48 hrs; format: functional; conditions: SK-MEL-5, 48 h; procedure, shortened: as §1
RXF 393 = assay: Antiproliferative activity against human RXF393 cells after 48 hrs; format: functional; conditions: RXF 393, 48 h; procedure, shortened: as §1
A549 = assay: Antiproliferative activity against human A549 cells after 48 hrs; format: functional; conditions: A549, 48 h; procedure, shortened: as §1
SF-268 = assay: Antiproliferative activity against human SF268 cells after 48 hrs; format: functional; conditions: SF-268, 48 h; procedure, shortened: as §1
OVCAR-4 = assay: Antiproliferative activity against human OVCAR4 cells after 48 hrs; format: functional; conditions: OVCAR-4, 48 h; procedure, shortened: as §1
MCF7 [1] = assay: Antiproliferative activity against human MCF7 cells after 48 hrs; format: functional, cell-based; conditions: MCF7, 48 h
MDA-MB-435 = assay: Antiproliferative activity against human MDA-MB-435 cells after 48 hrs; format: functional; procedure, shortened: as §1
COLO 205 = assay: Antiproliferative activity against human COLO205 cells after 48 hrs; format: functional; conditions: COLO 205, 48 h; procedure, shortened: as §1
HCC 2998 = assay: Antiproliferative activity against human HCC2998 cells after 48 hrs; format: functional; conditions: HCC 2998, 48 h; procedure, shortened: as §1
BT-549 = assay: Antiproliferative activity against human BT549 cells after 48 hrs; format: functional; conditions: BT-549, 48 h; procedure, shortened: as §1
ACHN = assay: Antiproliferative activity against human ACHN cells after 48 hrs; format: functional; procedure, shortened: as §1
OVCAR-8 = assay: Antiproliferative activity against human OVCAR8 cells after 48 hrs; format: functional; conditions: OVCAR-8, 48 h; procedure, shortened: as §1
MCF7 [2] = assay: Drug level in human MCF7 cells at 10 uM per 10^6 cells after 0.5 hrs; format: ADME, cell-based; conditions: mcf7, 0.5 h
Procedure, shortened: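 MCF7 cells kept in RPMI 1640 with 10% fetal calf serum at 37 °C, 5% CO2, then treated with 10 μM analog. Intracellular analog measured over time by HPLC-MS in positive-ion MRM mode. Quantified against calibration curves made by spiking an artificial matrix with standards plus internal standard, using analyte/IS peak-area ratios and linear regression. Reported as pmol per 1×10^6 cells.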

NCI-H23 = assay: Antiproliferative activity against human NCI-H23 cells after 48 hrs; format: functional; conditions: NCI-H23, 48 h; procedure, shortened: as §1
HCT-116 = assay: Antiproliferative activity against human HCT116 cells after 48 hrs; format: functional; conditions: HCT-116, 48 h; procedure, shortened: as §1
OVCAR-3 = assay: Antiproliferative activity against human OVCAR-3 cells after 48 hrs; format: functional; conditions: OVCAR-3, 48 h; procedure, shortened: as §1
OVCAR-5 = assay: Antiproliferative activity against human OVCAR5 cells after 48 hrs; format: functional; conditions: OVCAR-5, 48 h; procedure, shortened: as §1
[3] = Antiproliferative activity against human […] cells after 48 hrs; format: functional; procedure, shortened: as §1
Malme-3M = assay: Antiproliferative activity against human MALME3M cells after 48 hrs; format: functional; procedure, shortened: as §1
CCRF-CEM = assay: Antiproliferative activity against human CCRF-CEM cells after 48 hrs; format: functional; procedure, shortened: as §1
SNB-75 = assay: Antiproliferative activity against human SNB75 cells after 48 hrs; format: functional; conditions: SNB-75, 48 h; procedure, shortened: as §1
U-251 = assay: Antiproliferative activity against human U251 cells after 48 hrs; format: functional; conditions: U-251, 48 h; procedure, shortened: as §2
[4] = read-out: Log LC50 (the source's name) (converted)

## C[C@@H](NC(=O)CCCCCCCCCCCCCCC[n+]1ccccc1)[C@@H](O)c1ccccc1.[Br-]
RPMI-8226
  GI50: 0.288 µM
RPMI-8226; [4]
  CC50: 5.13 µM
RPMI-8226; read-out: Log TGI (converted)
  TGI: 1.91 µM
NCI-H226
  GI50: 4.17 µM
NCI-H226; [4]
  CC50: > 100 µM
NCI-H226; read-out: Log TGI (converted)
  TGI: 22.9 µM
K562
  GI50: 0.832 µM
  LC50: > 100 µM
K562; read-out: Log TGI (converted)
  TGI: 3.98 µM
SW-620
  GI50: 4.27 µM
  LC50 (concentration killing 50% of cells): 66.1 µM
SW-620; read-out: Log TGI (converted)
  TGI: 17.4 µM
SF-539
  GI50: 2.04 µM
  LC50: > 100 µM
SF-539; read-out: Log TGI (converted)
  TGI: 5.5 µM
Hs-578T
  GI50: 1.78 µM
  LC50: 9.12 µM
Hs-578T; read-out: Log TGI (converted)
  TGI: 4.07 µM
NCI-H522
  GI50: 1.48 µM
NCI-H522; read-out: Log TGI (converted)
  TGI: 3.63 µM
SK-MEL-5
  GI50: 1.58 µM
SK-MEL-5; [4]
  CC50: 5.5 µM
SK-MEL-5; read-out: Log TGI (converted)
  TGI: 2.95 µM
RXF 393
  GI50: 4.57 µM
RXF 393; [4]
  CC50: 97.7 µM
RXF 393; read-out: Log TGI (converted)
  TGI: 24 µM
A549
  GI50: 4.37 µM
A549; [4]
  CC50: > 100 µM
A549; read-out: Log TGI (converted)
  TGI: 43.7 µM
SF-268
  GI50: 1.66 µM
  LC50: 6.03 µM
SF-268; read-out: Log TGI (converted)
  TGI: 3.16 µM
OVCAR-4
  GI50: 1.7 µM
  LC50: > 100 µM
OVCAR-4; read-out: Log TGI (converted)
  TGI: 5.37 µM
MCF7 [1]
  GI50: 1.58 µM
  LC50: 8.51 µM
MCF7 [1]; read-out: Log TGI (converted)
  TGI: 3.72 µM
MDA-MB-435
  GI50: 1.58 µM
MDA-MB-435; Homo sapiens, MDA-MB-435, 48 h
  GI50: 1.78 µM
  LC50: 5.5 µM
MDA-MB-435; Homo sapiens, MDA-MB-435, 48 h, read-out: Log TGI (converted)
  TGI: 2.95 µM
COLO 205
  GI50: 1.38 µM
COLO 205; read-out: Log TGI (converted)
  TGI: 3.02 µM
HCC 2998
  GI50: 1.51 µM
HCC 2998; [4]
  CC50: 6.03 µM
HCC 2998; read-out: Log TGI (converted)
  TGI: 3.02 µM
BT-549
  GI50: 0.0692 µM
  LC50: 3.39 µM
BT-549; read-out: Log TGI (converted)
  TGI: 1.07 µM
ACHN
  GI50: 17 µM
ACHN; [4]
  CC50: 64.6 µM
ACHN; read-out: Log TGI (converted)
  TGI: 33.1 µM
OVCAR-8
  GI50: 2.75 µM
OVCAR-8; [4]
  CC50: > 100 µM
OVCAR-8; read-out: Log TGI (converted)
  TGI: 13.5 µM
MCF7 [2]
  Drug uptake: 800 pmol
NCI-H23
  GI50: 2.95 µM
NCI-H23; [4]
  CC50: 56.2 µM
NCI-H23; read-out: Log TGI (converted)
  TGI: 11.7 µM
HCT-116
  GI50: 3.39 µM
  LC50: 58.9 µM
HCT-116; read-out: Log TGI (converted)
  TGI: 13.2 µM
OVCAR-3
  GI50: 1.1 µM
OVCAR-3; read-out: Log TGI (converted)
  TGI: 2.4 µM
OVCAR-5
  GI50: 5.25 µM
OVCAR-5; [4]
  CC50: 50.1 µM
OVCAR-5; read-out: Log TGI (converted)
  TGI: 18.2 µM
[3]
  GI50: 2.57 µM
  LC50: > 100 µM
[3]; read-out: Log TGI (converted)
  TGI: 8.71 µM
Malme-3M
  GI50: 1.66 µM
  LC50: 5.75 µM
Malme-3M; read-out: Log TGI (converted)
  TGI: 3.09 µM
CCRF-CEM
  GI50: < 0.01 µM
SNB-75
  GI50: 2.95 µM
SNB-75; [4]
  CC50: 9.77 µM
SNB-75; read-out: Log TGI (converted)
  TGI: 5.37 µM
U-251
  GI50: 1.41 µM
U-251; [4]
  CC50: 5.25 µM
U-251; read-out: Log TGI (converted)
  TGI: 2.75 µM
